What was measured:
[1] = system: U-937, HeLa, H460, 786-O, and MCF-7; test: 72-hour cytotoxicity across five human cell lines; format: cell-based; details: MTS and SRB cytotoxicity assays
In short: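 Cells were treated with test compound for 72 h. U-937 cells were read by MTS reduction. HeLa, H460, 786-O and MCF-7 cells were read by sulforhodamine B staining. IC50 values are given in nM as the mean with standard deviation, n ≥ 3.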

[2] = system: U-937 and HeLa human cancer cell lines; test: Anticancer activity screen, cell line not given; format: cell-based
In short: (§1)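 Human cancer cells were exposed continuously to test compound for 72 h. Viability was read by MTS for U-937 cells and by sulforhodamine B staining for HeLa cells. IC50 values are given in nM as the mean of at least three determinations with standard deviation.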

[3] = system: U-937 (hystiocytic lymphoma); test: 72-hour MTS cytotoxicity assay in U-937 cells; format: cell-based, human; details: read-out: IC50 (U-937), 72-hour exposure
In short: as §1

[4] = system: HeLa (cervical carcinoma); test: 72-hour SRB cytotoxicity assay in HeLa cells; format: cell-based, human; details: read-out: IC50 (HeLa), 72-hour exposure
In short: as §1

[5] = system: U-937 cells; test: Annexin V-FITC / propidium iodide apoptosis analysis; format: cell-based, human; details: 24 hours, U-937, 100-times the 72-hour IC50 values

CN1C(=O)[C@@]23C[C@]4([C@]56C[C@@]78SS[C@@](CO)(C(=O)N7[C@H]5Nc5ccccc56)N(C)C8=O)c5ccccc5N[C@@H]4N2C(=O)[C@]1(CO)SS3 [Compound 4, (+)-chaetocin A]
IC50 / potency range (in words) [1]: subnanomolar

CN1C(=O)C(=O)N2C(=C[C@]3(c4c[nH]c5ccccc45)c4ccccc4N[C@H]23)C1=O [Compound 52, (+)-Gliocladin C]
anticancer activity (in words) ([2]; 72-hour exposure, U-937 and HeLa): complete loss of biological activity

(+)-12,12'-dideoxyverticillin A [Compound 3]
IC50 [3]: 15.5 nM
IC50 [4]: 7.2 nM

(+)-chaetocin C [Compound 5]
IC50 / potency range (in words) [1]: subnanomolar
induction of apoptotic cell death [5]: induce caspase-dependent apoptotic cell death

(+)-gliocladin B [Compound 7]
IC50 ([2]; anticancer activity, cell line not specified): > 10000 nM

— paper PMC3728915 (Chemical science (Royal Society of Chemistry : 2010), 2013)
